Laboratory results: ChEMBL document CHEMBL1124774, “Synthesis and biological activity of some derivatives of rifamycin P” (1990)
Converted amounts (≈) assume the structure as drawn.

Columns and labels:
Escherichia coli = test: In vitro antibacterial activity of compound against Escherichia coli SKF 12140; assay type: functional
Klebsiella pneumoniae = test: In vitro antibacterial activity of compound against Klebsiella pneumoniae ISM; assay type: functional
[1] = tested on: Mycobacterium tuberculosis; test: In vitro antibacterial activity of compound against Mycobacterium tuberculosis H37Rv ATCC 9660; assay type: functional
Neisseria gonorrhoeae = test: In vitro antibacterial activity of compound against Neisseria gonorrhoeae ISM 68/126; assay type: functional
Pseudomonas aeruginosa = test: In vitro antibacterial activity of compound against Pseudomonas aeruginosa ATCC 10145; assay type: functional
Summary of the method: (§1)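 Twofold microdilution MIC in Iso-Sensitest broth over 128-0.0001 µg/mL. Inoculum was 10^4 cfu/mL, with incubation at 37 °C for 18-24 h.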

Proteus vulgaris = test: In vitro antibacterial activity of compound against Proteus vulgaris X19H ATCC 881; assay type: functional
[2] = tested on: Staphylococcus epidermidis; test: In vitro antibacterial activity of compound against Staphylococcus epidermidis ATCC 12228; assay type: functional; summary of the method: as §1
Streptococcus pyogenes [3] = test: In vitro antibacterial activity of compound against Streptococcus pyogenes C 203 SKF 13400; assay type: functional
Summary of the method: (§2)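 Streptococcal MICs were run by twofold microdilution in Todd-Hewitt broth over 128-0.0001 µg/mL. Inoculum was 10^4 cfu/mL, with incubation at 37 °C for 18-24 h.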

Staphylococcus aureus = test: In vitro antibacterial activity of compound against Staphylococcus aureus Tour L 165; assay type: functional; summary of the method: as §1
Streptococcus pneumoniae = test: In vitro antibacterial activity of compound against Streptococcus pneumoniae UC 41; assay type: functional; summary of the method: as §2
Enterococcus faecalis = test: In vitro antibacterial activity of compound against Streptococcus faecalis ATCC 7080.; assay type: functional; summary of the method: as §1
Haemophilus influenzae = test: In vitro antibacterial activity of compound against Haemophilus influenzae ATCC 19418; assay type: functional
Mycobacterium avium [4] = test: 50% inhibition of the 20 Mycobacterium (MAC) avium complex clinical isolates; assay type: functional
Summary of the method: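 Agar-dilution MICs, 2-fold dilutions over 128-0.0001 μg/mL, on Middlebrook 7H10 agar with 2% glycerol and 10% OADC. Organisms from Loevenstein-Jensen slants were grown in 7H9 broth with 0.5% Tween and 10% OADC, adjusted to McFarland no. 1, and spotted with a multipoint inoculator. Plates were sealed and incubated at 22, 30 or 37 °C for 4-20 days depending on strain.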

Mycobacterium avium [5] = test: 90% inhibition of the 20 Mycobacterium avium complex (MAC) clinical isolates
Mycobacterium avium [6] = test: Minimum inhibitory concentration of compound against 20 Mycobacterium avium complex (MAC) clinical isolates
Streptococcus pyogenes [7] = test: Inhibitory concentration of compound against Streptococcus pyogenus septicemia in the mouse, administarted in OS route; assay type: functional
Summary of the method: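 Male and female CD1 mice (18-22 g) were infected ip with S. pyogenes C203, with the challenge set so untreated mice died within 48 h. Groups of five received a single treatment immediately after infection. ED50 was calculated from the percentage surviving at each dose on day 10.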

Streptococcus pyogenes [8] = test: Minimum inhibitory concentration of compound against Streptococcus pyogenus septicemia in the mouse; assay type: functional

| SMILES | MIC (Escherichia coli) [µg/mL] | MIC (Klebsiella pneumoniae) [µg/mL] | MIC [1] [µg/mL] | MIC (Neisseria gonorrhoeae) [µg/mL] | MIC (Pseudomonas aeruginosa) [µg/mL] | MIC (Proteus vulgaris) [µg/mL] | MIC [2] [µg/mL] | MIC (Streptococcus pyogenes [3]) [µg/mL] | MIC (Staphylococcus aureus) [µg/mL] | MIC (Streptococcus pneumoniae) [µg/mL] | MIC (Enterococcus faecalis) [µg/mL] | MIC (Haemophilus influenzae) [µg/mL] | MIC50 (Mycobacterium avium [4]) [µg/mL] | MIC90 (Mycobacterium avium [5]) [µg/mL] | MIC (Mycobacterium avium [6]) [µg/mL] | ED50 (Streptococcus pyogenes [7]) [mg/kg] | MIC (Streptococcus pyogenes [8]) [µg/mL] |
| --- | --- | --- | --- | --- | --- | --- | --- | --- | --- | --- | --- | --- | --- | --- | --- | --- | --- |
| CCOC(=O)N1CCN(c2nc3c(s2)c2c(O)c4c(O)c(C)c5c(c43)C(=O)C(C)(O/C=C/C(OC)C(C)C(OC(C)=O)C(C)C(O)C(C)C(O)C(C)/C=C/C=C(/C)C(=O)N2)O5)CC1 (centres undefined) | 16 (≈ 17.9 µM) | 32 (≈ 35.8 µM) | 2 (≈ 2.23 µM) | 0.125 (≈ 0.14 µM) | 32 (≈ 35.8 µM) | 16 (≈ 17.9 µM) | 0.063 (≈ 0.0704 µM) | 0.063 (≈ 0.0704 µM) | 0.063 (≈ 0.0704 µM) | 0.063 (≈ 0.0704 µM) | 4 (≈ 4.47 µM) | 0.125 (≈ 0.14 µM) |  |  |  |  |  |
| COC1/C=C/OC2(C)Oc3c(C)c(O)c4c(O)c(c5sc(N6CCN(c7ccccc7)CC6)nc5c4c3C2=O)NC(=O)/C(C)=C\C=C\C(C)C(O)C(C)C(O)C(C)C(OC(C)=O)C1C (centres undefined) | 4 (≈ 4.45 µM) | > 128 | 1 (≈ 1.11 µM) | 0.125 (≈ 0.139 µM) | 8 (≈ 8.9 µM) | 16 (≈ 17.8 µM) | 0.032 (≈ 0.0356 µM) | 0.032 (≈ 0.0356 µM) | 0.008 (≈ 0.0089 µM) | 0.004 (≈ 0.00445 µM) | 1 (≈ 1.11 µM) | 0.125 (≈ 0.139 µM) |  |  |  |  |  |
| COC1/C=C/OC2(C)Oc3c(C)c(O)c4c(O)c(c5sc(N6CCN(c7ccc(Cl)cc7)CC6)nc5c4c3C2=O)NC(=O)/C(C)=C\C=C\C(C)C(O)C(C)C(O)C(C)C(OC(C)=O)C1C (centres undefined) | 8 (≈ 8.57 µM) | > 128 | 1 (≈ 1.07 µM) | 0.25 (≈ 0.268 µM) | 128 (≈ 137 µM) | 64 (≈ 68.6 µM) | 0.063 (≈ 0.0675 µM) | 0.125 (≈ 0.134 µM) | 0.063 (≈ 0.0675 µM) | 0.063 (≈ 0.0675 µM) | 4 (≈ 4.28 µM) | 0.125 (≈ 0.134 µM) |  |  |  |  |  |
| COC1/C=C/OC2(C)Oc3c(C)c(O)c4c(O)c(c5sc(N6CCN(Cc7ccccc7)CC6)nc5c4c3C2=O)NC(=O)/C(C)=C\C=C\C(C)C(O)C(C)C(O)C(C)C(OC(C)=O)C1C (centres undefined) | 32 (≈ 35 µM) | 64 (≈ 70.1 µM) | 0.125 (≈ 0.137 µM) | 0.125 (≈ 0.137 µM) | 16 (≈ 17.5 µM) | 32 (≈ 35 µM) | 0.063 (≈ 0.069 µM) | 0.063 (≈ 0.069 µM) | 0.008 (≈ 0.00876 µM) | 0.063 (≈ 0.069 µM) | 1 (≈ 1.1 µM) | 0.125 (≈ 0.137 µM) |  |  |  |  |  |
| COC1/C=C/OC2(C)Oc3c(C)c(O)c4c(O)c(c5sc(N6CCN(C)CC6)nc5c4c3C2=O)NC(=O)/C(C)=C\C=C\C(C)C(O)C(C)C(O)C(C)C(OC(C)=O)C1C (centres undefined) | 2 (≈ 2.39 µM) | 16 (≈ 19.1 µM) | 2 (≈ 2.39 µM) | 16 (≈ 19.1 µM) | 8 (≈ 9.56 µM) | 32 (≈ 38.2 µM) | 0.063 (≈ 0.0753 µM) | 0.032 (≈ 0.0382 µM) | 0.004 (≈ 0.00478 µM) | 0.125 (≈ 0.149 µM) | 0.032 (≈ 0.0382 µM) | 0.5 (≈ 0.597 µM) | 64 (≈ 76.5 µM) | 64 (≈ 76.5 µM) | 16 (≈ 19.1 µM) |  |  |
| COC1/C=C/OC2(C)Oc3c(C)c(O)c4c(O)c(c5sc(N6CCCC6)nc5c4c3C2=O)NC(=O)/C(C)=C\C=C\C(C)C(O)C(C)C(O)C(C)C(OC(C)=O)C1C (centres undefined) | 16 (≈ 19.8 µM) | 32 (≈ 39.6 µM) | 2 (≈ 2.48 µM) | 0.5 (≈ 0.619 µM) | 8 (≈ 9.9 µM) | 16 (≈ 19.8 µM) | 0.063 (≈ 0.078 µM) | 0.008 (≈ 0.0099 µM) | 0.004 (≈ 0.00495 µM) | 0.032 (≈ 0.0396 µM) | 2 (≈ 2.48 µM) | 0.125 (≈ 0.155 µM) |  |  |  |  |  |
| COC1/C=C/OC2(C)Oc3c(C)c(O)c4c(O)c(c5sc(N6CCNCC6)nc5c4c3C2=O)NC(=O)/C(C)=C\C=C\C(C)C(O)C(C)C(O)C(C)C(OC(C)=O)C1C (centres undefined) | 8 (≈ 9.72 µM) | 16 (≈ 19.4 µM) |  | 0.125 (≈ 0.152 µM) | 8 (≈ 9.72 µM) | 8 (≈ 9.72 µM) | 0.063 (≈ 0.0766 µM) | 0.125 (≈ 0.152 µM) | 0.125 (≈ 0.152 µM) | 0.063 (≈ 0.0766 µM) | 2 (≈ 2.43 µM) | 0.25 (≈ 0.304 µM) |  |  |  |  |  |
| COc1ccc(N2CCN(c3nc4c(s3)c3c(O)c5c(O)c(C)c6c(c54)C(=O)C(C)(O/C=C/C(OC)C(C)C(OC(C)=O)C(C)C(O)C(C)C(O)C(C)/C=C/C=C(/C)C(=O)N3)O6)CC2)cc1 (centres undefined) | 8 (≈ 8.61 µM) | > 128 | 0.25 (≈ 0.269 µM) | 0.125 (≈ 0.135 µM) | 128 (≈ 138 µM) | 64 (≈ 68.9 µM) | 0.063 (≈ 0.0678 µM) | 0.125 (≈ 0.135 µM) | 0.063 (≈ 0.0678 µM) | 0.063 (≈ 0.0678 µM) | 4 (≈ 4.31 µM) | 0.125 (≈ 0.135 µM) |  |  |  |  |  |
| CCNc1nc2c(s1)c1c(O)c3c(O)c(C)c4c(c32)C(=O)C(C)(O/C=C/C(OC)C(C)C(OC(C)=O)C(C)C(O)C(C)C(O)C(C)/C=C/C=C(/C)C(=O)N1)O4 (centres undefined) | 16 (≈ 20.5 µM) | 32 (≈ 40.9 µM) | 0.125 (≈ 0.16 µM) | 0.125 (≈ 0.16 µM) | 4 (≈ 5.12 µM) | 8 (≈ 10.2 µM) | 0.032 (≈ 0.0409 µM) | 0.063 (≈ 0.0806 µM) | 0.063 (≈ 0.0806 µM) | 0.063 (≈ 0.0806 µM) | 1 (≈ 1.28 µM) | 0.125 (≈ 0.16 µM) | 32 (≈ 40.9 µM) | 64 (≈ 81.8 µM) | 8 (≈ 10.2 µM) | > 4 | 0.063 (≈ 0.0806 µM) |
| COC1/C=C/OC2(C)Oc3c(C)c(O)c4c(O)c(c5sc(N6CCN(C(=O)OCc7ccccc7)CC6)nc5c4c3C2=O)NC(=O)/C(C)=C\C=C\C(C)C(O)C(C)C(O)C(C)C(OC(C)=O)C1C (centres undefined) | > 128 | > 128 | 0.5 (≈ 0.522 µM) | 0.125 (≈ 0.131 µM) | 32 (≈ 33.4 µM) | 64 (≈ 66.9 µM) | 0.032 (≈ 0.0334 µM) | 0.125 (≈ 0.131 µM) | 0.063 (≈ 0.0658 µM) | 0.063 (≈ 0.0658 µM) | 2 (≈ 2.09 µM) | 0.125 (≈ 0.131 µM) |  |  |  |  |  |
| COC1/C=C/OC2(C)Oc3c(C)c(O)c4c(O)c(c5sc(N6CCOCC6)nc5c4c3C2=O)NC(=O)/C(C)=C\C=C\C(C)C(O)C(C)C(O)C(C)C(OC(C)=O)C1C (centres undefined) | 16 (≈ 19.4 µM) | 32 (≈ 38.8 µM) | 2 (≈ 2.43 µM) | 0.125 (≈ 0.152 µM) | 16 (≈ 19.4 µM) | 8 (≈ 9.71 µM) | 0.063 (≈ 0.0765 µM) | 0.032 (≈ 0.0388 µM) | 0.002 (≈ 0.00243 µM) | 0.016 (≈ 0.0194 µM) | 1 (≈ 1.21 µM) | 0.5 (≈ 0.607 µM) | 32 (≈ 38.8 µM) | 128 (≈ 155 µM) | > 16 |  |  |
| COC1/C=C/OC2(C)Oc3c(C)c(O)c4c(O)c(c5scnc5c4c3C2=O)NC(=O)/C(C)=C\C=C\C(C)C(O)C(C)C(O)C(C)C(O)C1C (centres undefined) | 16 (≈ 23 µM) | 16 (≈ 23 µM) | 0.5 (≈ 0.718 µM) | 0.125 (≈ 0.179 µM) | 8 (≈ 11.5 µM) | 4 (≈ 5.74 µM) | 0.008 (≈ 0.0115 µM) | 0.125 (≈ 0.179 µM) | 0.032 (≈ 0.0459 µM) | 0.125 (≈ 0.179 µM) | 4 (≈ 5.74 µM) | 0.125 (≈ 0.179 µM) |  |  |  |  |  |
